Source: paper PMC9282716 (Cell reports, 2022)
Where two headings read alike, the source gives them in different places.

Assays:
[1] = system: Hs68 cells; test: TR-FRET cAMP assay in normal fibroblast cell line Hs68; type: cell-based, human; conditions: 10 μM agonist, Hs68 fibroblasts
[2] = system: EP2-deleted SK-N-AS cells; test: TR-FRET cAMP assay in EP2 knockout SK-N-AS cell lines; type: cell-based, human; conditions: read-out: PGE2 EC50 for cAMP
In short: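 EP2-knockout SK-N-AS lines were made with lentiCRISPRv2 sgRNAs, selected with puromycin (2 µg/mL) and verified by sequencing. […] After lysis with cAMP-d2 and anti-cAMP cryptate and 1 h at RT, TR-FRET was read (ex 340 nm; em 665/590 nm), n = 4. EC50 came from concentration–response curves.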

[3] = biological target: T1, EP2 receptor (Homo sapiens, UniProt P43116); test: cell-based; type: cell-based
[4] = biological target: T1, EP2 receptor; test: Cell-based TR-FRET cAMP assay in BE

T1 sequence (P43116 whole entry): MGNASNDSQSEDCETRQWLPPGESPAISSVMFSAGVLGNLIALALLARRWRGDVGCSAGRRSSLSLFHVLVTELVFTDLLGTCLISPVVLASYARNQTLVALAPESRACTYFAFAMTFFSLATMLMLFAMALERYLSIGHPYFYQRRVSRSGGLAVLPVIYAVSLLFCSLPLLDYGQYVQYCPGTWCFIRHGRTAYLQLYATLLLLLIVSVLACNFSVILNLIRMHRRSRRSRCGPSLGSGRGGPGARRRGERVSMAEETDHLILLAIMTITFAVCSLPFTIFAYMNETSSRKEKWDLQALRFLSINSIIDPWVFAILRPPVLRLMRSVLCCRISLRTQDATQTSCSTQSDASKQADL

O=C1CC[C@H](/C=C/[C@@H](O)Cc2ccccc2)N1CCCCCCc1nn[nH]n1 [CAY10598]
cAMP production [1]: more cAMP production than EP2 agonist butaprost and PGE2

CCCCC[C@H](O)/C=C/[C@H]1[C@H](O)CC(=O)[C@@H]1C/C=C\CCCC(=O)O [PGE2, Prostaglandin E2]
EC50 ([2]; Homo sapiens, SK-N-AS): > 10000 nM | EC50 ([2]; EP2 KO2 SK-N-AS cell line): > 10000 nM

CCCC1([C@H](O)C/C=C/[C@H]2[C@H](O)CC(=O)[C@@H]2CCCCCCC(=O)OC)CCC1 [butaprost]
EC50 ([3]; agonist EC50 for cAMP induction, SK-N-AS cells, n = 4): 170 nM | EC50 [4]: 470 nM

CCOc1c2c(c(OCC)c3ccccc13)C(=O)N(c1ccc(CC(=O)NS(=O)(=O)c3ccccc3)cc1)C2 [GW627368X]
IC50, inhibition of PGE2-induced cAMP production [3]: no effect
